Measured values published in ChEMBL document CHEMBL1124738, “Novel 21-aminosteroids that inhibit iron-dependent lipid peroxidation and protect against central nervous system trauma” (J Med Chem, 1990).

Key:
Format in all cases: functional
[1] = species on record: Rattus norvegicus; assay: Ability to inhibit iron-dependent lipid peroxidation in rat brain homogenate using MDA (malondialdehyde) formation assay at 300 uM
[2] = species on record: Mus musculus; assay: Lowest effective dose in a mouse head injury model was reported
In short: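 Unanesthetized male CF-1 mice, 16–22 g; concussive head injury by weight drop (900 g cm for 16–20 g mice, 950 g cm for 20–22 g). Vehicle or compound given blindly as iv bolus 3–5 min post-injury; vehicle 0.05 N HCl or 0.5% Tween 80. Four groups of 20 per trial (vehicle plus three doses). Grip test on suspended taut string at 1 h; group score as mean time on string.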

[3] = species on record: Rattus norvegicus; assay: Ability to inhibit iron-dependent lipid peroxidation in rat brain homogenate using MDA (malondialdehyde) formation assay
In short: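 Incubations at 37 °C contain 20% ethanol and compound up to 300 μM, and are started with 200 μM Fe2+. They are stopped after 20 min with ice-cold 12.5% TCA in 0.8 N HCl. Readout is TBAR formation, reported as IC50 or % inhibition at 300 μM.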

[4] = test system: Mus musculus; assay: Percent increase in KCN lethality (cytotoxic hypoxia) model against male CF-1 mice at a dose 30 mg/kg administered intravenously; settings: route intravenous
[5] = test system: Mus musculus; assay: Percent increase in KCN lethality (cytotoxic hypoxia) model against male CF-1 mice at a dose 100 mg/kg administered intravenously; settings: route intravenous
[6] = test system: Mus musculus; assay: Evaluated in a potassium cyanide lethality (cytotoxic hypoxia) model against male CF-1 mice at 100 mg/kg administered intravenously; settings: route intravenous
[7] = test system: Mus musculus; assay: Evaluated in a potassium cyanide lethality (cytotoxic hypoxia) model against male CF-1 mice at a dose 30 mg/kg administered intravenously; settings: route intravenous

Compound: C[C@]12CCC(=O)C=C1CCC1C2[C@H](O)C[C@@]2(C)C1CC[C@]2(O)C(=O)CN1CCN(c2ccccn2)CC1 (some centres undefined)
- inhibition [1]: 20%

Compound: C[C@]12CC(=O)[C@H]3[C@@H](CCC4=CC(=O)CC[C@@]43C)[C@@H]1CC[C@@H]2C(=O)CN1CCN(c2ccccn2)CC1
- inhibition [1]: 14%

Compound: C[C@]12CCC(=O)C=C1CCC1C2=CC[C@@]2(C)C1CC[C@]2(O)C(=O)CN1CCN(Cc2ncccc2O)CC1 (some centres undefined)
- inhibition [1]: 5%

Compound: C[C@]12CCC(=O)C=C1CC[C@@H]1[C@@H]2CC[C@@]2(C)[C@H]1CC[C@]2(O)C(=O)CN1CCN(c2ccccn2)CC1
- inhibition [1]: 26%

Compound: C[C@]12CCC(=O)C=C1CCC1C2=CC[C@@]2(C)C1CC[C@]2(O)C(=O)CN1CCN(c2ccccn2)CC1 (some centres undefined)
- Lowest effective dose [2]: 10 mg/kg
- inhibition [1]: 23%

Compound: CC(=O)N(O)CCCCCNC(=O)CCC(=O)N(O)CCCCCNC(=O)CCC(=O)N(O)CCCCCN [DEFEROXAMINE]
- IC50 [3]: 112 µM

Compound: CCNc1cccnc1N1CCN(CC(=O)[C@H]2[C@H](C)CC3C4CCC5=CC(=O)C=C[C@]5(C)C4=CC[C@@]32C)CC1.O=C(O)/C=C/C(=O)O (some centres undefined)
- Lowest effective dose [2]: 0.03 mg/kg
- IC50 [3]: 15 µM

Compound: C[C@]12C=CC(=O)C=C1CCC1C2[C@H](O)C[C@@]2(C)C1CC[C@]2(O)C(=O)CN1CCN(c2ccccn2)CC1 (some centres undefined)
- inhibition [1]: 0%

Compound: C[C@@H]1CC2C3CCC4=CC(=O)C=C[C@]4(C)C3=CC[C@]2(C)[C@H]1C(=O)CN1CCN(c2ccccn2)CC1 (some centres undefined)
- Lowest effective dose [2]: 10 mg/kg
- inhibition [1]: 4%

Compound: C[C@@H]1C[C@H]2[C@@H]3CCC4CC(=O)CC[C@]4(C)C3=CC[C@]2(C)[C@@]1(O)C(=O)CN1CCN(c2ccccn2)CC1 (some centres undefined)
- inhibition [1]: 31%

Compound: C[C@H]1C[C@@H]2[C@H]([C@@H](O)C[C@@]3(C)[C@H]2CC[C@]3(O)C(=O)COC(=O)CCC(=O)[O-])[C@@]2(C)C=CC(=O)C=C12.[Na+] [METHYLPREDNISOLONE SODIUM SUCCINATE]
- Increase in LD50 [4]: 0%
- Lowest effective dose [2]: 15 mg/kg
- inhibition [1]: 0%
- Increase in LD50 [5]: 20%

Compound: C[C@]12CCC(=O)C=C1CCC1C2C(=O)C[C@@]2(C)C1CC[C@]2(O)C(=O)CN1CCN(c2ccccn2)CC1 (some centres undefined)
- inhibition [1]: 3%

Compound: C[C@]12CC[C@H]3[C@@H](CCC4=CC(=O)CC[C@@]43C)[C@@H]1CC[C@@H]2C(=O)CN1CCN(c2ccccn2)CC1
- inhibition [1]: 9%

Compound: Cc1c(C)c2c(c(C)c1O)CC[C@@](C)(CCC[C@H](C)CCC[C@H](C)CCCC(C)C)O2 [ALPHA-TOCOPHEROL]
- IC50 [3]: 30 µM

Compound: C[C@]12CCC(=O)C=C1CCC1C2=CC[C@@]2(C)C1CC[C@]2(O)C(=O)CN1CCN(CCO)CC1 (some centres undefined)
- inhibition [1]: 0%

Compound: COc1ccccc1N1CCN(CC(=O)[C@@]2(O)CCC3C4CCC5=CC(=O)CC[C@]5(C)C4=CC[C@@]32C)CC1 (some centres undefined)
- inhibition [1]: 37%

Compound: CCN(CC)c1ccc(N2CCN(CC(=O)[C@H]3[C@H](C)CC4C5CCC6=CC(=O)C=C[C@]6(C)C5=CC[C@@]43C)CC2)nc1N(CC)CC.O=C(O)/C=C/C(=O)O (some centres undefined)
- Increase in LD50 [4]: 15%
- Lowest effective dose [2]: 0.003 mg/kg
- IC50 [3]: 3 µM
- Increase in LD50 [5]: 46%

Compound: COc1cccc(N2CCN(CC(=O)[C@@]3(O)CCC4C5CCC6=CC(=O)CC[C@]6(C)C5=CC[C@@]43C)CC2)n1 (some centres undefined)
- IC50 [3]: 101 µM

Compound: C[C@]12CCC(=O)C=C1CCC1C2=CC[C@@]2(C)C1CC[C@]2(O)C(=O)CN1CCN(c2cccc(N3CCCC3)n2)CC1 (some centres undefined)
- IC50 [3]: 57 µM

Compound: C[C@H]1CC2C([C@@H](O)C[C@@]3(C)C2CC[C@]3(O)C(=O)CN2CCN(c3ccccn3)CC2)[C@@]2(C)C=CC(=O)C=C12 (some centres undefined)
- inhibition [1]: 0%

Compound: C[C@@H]1C[C@H]2[C@@H]3CCC4=CC(=O)C=C[C@]4(C)C3=CC[C@]2(C)[C@H]1C(=O)CN1CCN(c2cc(N3CCCC3)nc(N3CCCC3)n2)CC1 [TIRILAZAD]
- Increase in LD50 [4]: 14%
- Lowest effective dose [2]: 0.003 mg/kg
- IC50 [3]: 18 µM
- Increase in LD50 [5]: 20%

Compound: C[C@]12CCC(=O)C=C1CCC1C2=CC[C@@]2(C)C1CC[C@]2(O)C(=O)CN1CCN(c2cc(N3CCCC3)nc(N3CCCC3)n2)CC1.O=C(O)/C=C/C(=O)O (some centres undefined)
- Increase in LD50 [6]: 33%
- Increase in LD50 [7]: 0%
- Lowest effective dose [2]: 1 mg/kg
- inhibition [1]: 25%

Compound: C[C@]12CCC(=O)C=C1CCC1C2=CC[C@@]2(C)C1CC[C@]2(O)C(=O)CN1CCNCC1 (some centres undefined)
- inhibition [1]: 15%

Compound: C[C@]12CCC(O)CC1CC[C@@H]1[C@@H]2C(=O)C[C@@]2(C)[C@H]1CC[C@]2(O)C(=O)CN1CCN(c2ccccn2)CC1 (some centres undefined)
- inhibition [1]: 3%
